Screens deposited in PubChem BioAssay by several laboratories.
TPT1 inh: blocks Candida albicans tRNA 2'-phosphotransferase; recombinant caTPT1, FP RNA substrate dephosphorylation; inhibition, % at 5 µM; 300,000 compounds, 0.81% hits; AID 1962;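 active = inhibition above the mean of all tested compounds plus 3 SD, set per screening campaign, cut at about 24% in these data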;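 also: plate controls were DMSO alone for no effect and ferristatin control at 100 nM for full effect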
Rpn11 block: blocks the human proteasome subunit Rpn11 | O00487 | human 26S proteasome, Ub4-pepOG fluorescence polarization; 20S core pre-blocked with epoxomicin | inhibition, % at 20 µM | 360,000 compounds, 0.59% hits | AID 588493;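 active = inhibition at 20 µM, scaled to each plate's controls, above about 33%, limit read from the data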
HNF4A DNA FP: change in binding of human HNF4 alpha to DNA. P41235. HNF4a-FITC DNA binding, fluorescence polarization, 1 h. activity change, % at 10 µM. 360,000 compounds, 0.3% hits. AID 1224865; in the data active = activity change above about 30%, passing the limit was not always enough
CSN deneddyl inh: inhibitors of human CSN-mediated cullin deneddylation; 360,000 compounds, 0.38% hits; AID 651999; Purified CSN, SCF-Nedd8-OG deneddylation, fluorescence polarization; inhibition, % at 12.5 µM; Q92905;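 active = pattern-corrected inhibition above about 35%, with an unprinted fluorescence ratio check between 0.5 and 1.5, limit read from the data, passing the limit was not always enough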;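 also: 0% = enzyme with substrate and 100% = substrate without enzyme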
Target sequence (Q92905 whole entry, looked up, one chain of several): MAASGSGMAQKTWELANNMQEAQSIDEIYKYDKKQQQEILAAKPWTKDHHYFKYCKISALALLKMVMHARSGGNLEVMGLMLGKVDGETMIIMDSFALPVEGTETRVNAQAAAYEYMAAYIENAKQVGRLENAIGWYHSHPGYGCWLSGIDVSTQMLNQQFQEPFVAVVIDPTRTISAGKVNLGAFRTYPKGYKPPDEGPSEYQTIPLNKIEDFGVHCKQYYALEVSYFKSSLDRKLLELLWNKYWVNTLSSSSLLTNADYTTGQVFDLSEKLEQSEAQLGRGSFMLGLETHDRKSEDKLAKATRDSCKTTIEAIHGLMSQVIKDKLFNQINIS
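assay system = purified human Csn5 enzyme expressed in HEK293T cells | amount = 0.24 nM enzyme | buffer or medium = Tris/NaCl/DTT buffer, pH 7.5 | reagent = 10 nM SCFSkp2-Nedd8OG | compound = one concentration, 12.5 µM, 0.25% DMSO | times = 90 min reaction at room temperature | signal = FP | read-out basis = % inhibition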
caTPT1 confirm: confirmation of Candida albicans TPT1 inhibitors | recombinant caTPT1, fluorescence polarization, RNase T1 coupled | AID 2149 | shares compounds with TPT1 inh | 2,400 compounds, 74% hits | inhibition, % at 5 µM;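 active = inhibition above the primary screen limit, the mean inhibition of all tested compounds plus 3 SD, cut at about 25% in these data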
RNase T1 counter: RNase T1 inhibition in TPT1 counter-screen | shares compounds with TPT1 inh | RNase T1 cleavage, fluorescence polarization, 1536-well | inhibition, % at 5 µM | 2,400 compounds, 83% hits;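 active = inhibition above the solvent-only control well mean plus 3 SD, limit set per screening run, cut at about 23% in these data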;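 also: plate controls were DMSO wells with enzyme for no effect and wells without RNase T1 for full effect; inhibitors block cleavage so intact labeled substrate keeps polarization high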
Target sequence (P00651 whole entry, looked up): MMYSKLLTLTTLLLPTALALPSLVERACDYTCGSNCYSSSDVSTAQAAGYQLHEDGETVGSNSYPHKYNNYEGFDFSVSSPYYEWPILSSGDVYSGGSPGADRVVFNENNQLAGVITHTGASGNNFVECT
Active calls of the source: *; / = no result given; + = active, no number. Compounds with a hit are over-represented: about 1.5% of the library has one in this group of screens.

SMILES	TPT1 inh	Rpn11 block	HNF4A DNA FP	CSN deneddyl inh	caTPT1 confirm	RNase T1 counter
O=C(Nc1ccc(Cl)cc1)N1CC1	/	2.7	2.5	2.8	/	/
CCCCn1c(O)c(/C=N/N2CCOCC2)c(=O)[nH]c1=S	-1.4	-5.3	3.6	2.3	/	/
CN1/C(=C\C=C2C(=O)NC(=O)NC2=O)C(C)(C)c2ccccc21	+	/	219.8	154.6	183.7*	167.7*
COc1ccc(-c2ccc3c(c2)CN(C(=O)NC2CCCCC2)Cc2cnnn2-3)cc1	/	3.8	3.8	-8.2	/	/
Nc1nonc1OCCCCOc1nonc1N	-1.0	-4.7	-2.7	-2.1	/	/
O=c1[nH]c(O)c(/C=C2/C=CC(c3cc(Cl)ccc3Cl)=N2)c(=O)[nH]1	93.5*	15.3	7.6	17.5	108.3*	103.4*
CN1C(=O)C(=Cc2sc(=O)n(-c3ccccc3)c2N(C)C)C(=O)N(C)C1=O	41.6*	/	11.6	19.1	53.5*	70.7*
Cc1ccc(N2C(=O)NC(=O)/C(=C/c3ccc(-c4ccc(C(=O)O)c(Cl)c4)o3)C2=O)cc1	8.6	2.8	-14.3	12.6	/	/
CN(C)c1ccc(/C=C2\C(=O)NC(=O)N(Cc3ccc(F)cc3)C2=O)cc1	28.9*	20.8	2.3	7.2	47.7*	67.9*
Cc1cc(C)nc(-n2c(C)nc3cc(Cl)ccc3c2=O)c1	3.2	4.7	1.4	5.2	/	/
CCCN(CCC)C1Cc2cc(OC)c(OC)cc2C1	-3.6	-1.5	-2.8	5.0	/	/
Cc1ccc(C)c(Cn2c(C(=O)O)c(C=O)c3ccccc32)c1	123.5*	/	163.6	116.4	142.6*	137.0*
CCCCn1c(O)c(/C=N/N2CCCCC2c2cccnc2)c(=O)[nH]c1=S (configuration not stated)	3.3	31.1	5.5	10.3	/	/
CCOc1cc(/C=C2\C(=O)NC(=O)N(CCc3ccc(F)cc3)C2=O)ccc1O	29.6*	5.3	7.3	11.9	38.7*	20.0
Cc1ccnc(NS(=O)(=O)c2ccc(N=Cc3c(O)n(C)c(=O)n(C)c3=O)cc2)n1	85.1*	33.1	4.3	-6.3	62.4*	77.2*
O=C1NC(=O)N(Cc2ccc(F)cc2)C(=O)/C1=C\c1ccoc1	163.4*	/	59.7*	149.5	67.2*	80.5*
Cc1ccc(N2C(=O)/C(=C/c3ccc(CN(CCC#N)S(C)(=O)=O)o3)C(=O)NC2=S)cc1C	46.0*	/	/	/	47.6*	57.3*
CN1CCN(CCOC2c3ccccc3CSc3ccc(Cl)cc32)CC1 (configuration not stated)	55.4*	-18.2	-0.9	6.0	3.2	8.6
CNC(=O)NC(O)C(Cl)(Cl)Cl (configuration not stated)	0.2	3.2	0.8	-5.4	/	/
CCOC(=O)c1c(/N=C/c2c(O)n(-c3ccc(F)cc3)c(=S)[nH]c2=O)sc2c1CCCC2	4.1	20.4	16.0	6.6	/	/
CCn1nc(-c2ccccc2)nc2c(=O)n(C)c(=O)nc1-2	-105.2	9.2	1.6	2.1	/	/
CC1=Nc2ccccc2/C1=C/c1c(O)[nH]c(=O)[nH]c1=O	3.2	1.1	2.0	4.7	/	/
Cc1ccc(/C=C2/C(=O)NC(=O)N(Cc3ccc(F)cc3)C2=O)o1	34.6*	/	/	/	18.4	25.5*
N#CCCn1cc(C(=O)Nc2ccccc2Cl)c(-c2ccc(F)cc2)n1	-0.7	7.9	0.7	-2.6	/	/
CCOC(=O)C1(c2ccccc2)CCN(CCC(C#N)(c2ccccc2)c2ccccc2)CC1	-0.6	1.0	1.8	-6.0	/	/
CCOC(=O)c1c(/N=C/c2c(O)n(-c3ccccc3F)c(=S)[nH]c2=O)sc2c1CCCC2	38.5*	/	-5.0	23.1	86.5*	95.7*
c1cc2c(cc1N1CCOCC1)CNCc1cnnn1-2	/	-3.5	-1.4	-0.9	/	/
CC(C)OCCCNC(=O)c1c(N)n(Cc2cccs2)c2nc3ccccc3nc12	26.5*	17.9	3.6	6.8	10.3	12.4
